Data: ChEMBL document CHEMBL1123555, “1,2-Bis(sulfonyl)hydrazines. 3. Effects of structural modification on antineoplastic activity” (1987)

species on record: Mus musculus; assay: Antitumor activity against L1210 leukemia cells in mice (activity expressed as average survival time of treated/control animals x 100); type: functional
How it was run: (§1)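 Compound given ip as a fine suspension (homogenized in drops of 20% aqueous Tween 80, made to volume with isotonic saline) at 10-150 mg/kg per day, once daily for 6 consecutive days starting 24 h after implantation. Vehicle-injected tumor-bearing controls were included. Read-out was survival time; body-weight change over therapy was the toxicity indicator.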

Structure (SMILES)	T/C
COc1ccc(S(=O)(=O)N(CCCl)NS(=O)(=O)c2ccccc2)cc1	136%
COc1ccc(S(=O)(=O)NN(C)S(C)(=O)=O)cc1	221%
Cc1ccc(S(=O)(=O)NN(C)S(C)(=O)=O)cc1	186%
COc1ccc(S(=O)(=O)N(C)NS(=O)(=O)Cc2ccccc2)cc1	153%
CN(NS(=O)(=O)c1ccc(Br)cc1)S(C)(=O)=O	191%
CN(NS(=O)(=O)c1ccc2ccccc2c1)S(=O)(=O)c1ccc(Br)cc1	123%
COc1ccc(S(=O)(=O)NN(C)S(=O)(=O)c2ccc(Cl)cc2)cc1	130%
CN(NS(C)(=O)=O)S(C)(=O)=O	340%
CN(NS(=O)(=O)c1ccc(Cl)cc1)S(C)(=O)=O	214%

species on record: Mus musculus; assay: Antitumor activity against B16 melanoma cells in mice. Activity is expressed as optimal effective dose.; type: functional
How it was run: (§2)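 Transplanted tumor in mice, given i.p. once daily for 6 consecutive days starting 24 h after implantation. Doses span 10-150 mg/kg per day as fine suspensions homogenized in a few drops of 20% aqueous Tween 80 and made up with isotonic saline. Groups of five; vehicle-injected tumor-bearing controls. %T/C = mean survival time treated/control × 100. Value is the daily dose giving maximum %T/C.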

Structure (SMILES)	Dose
COc1ccc(S(=O)(=O)N(CCCl)NS(=O)(=O)c2ccccc2)cc1	12.5 mg/kg
Cc1ccc(S(=O)(=O)NN(C)S(C)(=O)=O)cc1	60 mg/kg
COc1ccc(S(=O)(=O)N(C)NS(=O)(=O)Cc2ccccc2)cc1	50 mg/kg
COc1ccc(S(=O)(=O)NN(C)S(=O)(=O)c2ccc(Cl)cc2)cc1	50 mg/kg
COc1ccc(S(=O)(=O)N(CCCl)NS(C)(=O)=O)cc1	10 mg/kg
CN(NS(=O)(=O)c1ccc(Cl)cc1)S(C)(=O)=O	60 mg/kg
Cc1ccc(S(=O)(=O)N(C)NS(=O)(=O)c2ccc(Br)cc2)cc1	150 mg/kg
COc1ccc(S(=O)(=O)N(C)NS(=O)(=O)c2ccc(Br)cc2)cc1	100 mg/kg

test system: L1210; assay: Antitumor activity against L1210 leukemia cells in mice, activity is expressed as optimal effective dose.; type: functional, Mus musculus; how it was run: as §2

Structure (SMILES)	Dose
COc1ccc(S(=O)(=O)NN(C)S(C)(=O)=O)cc1	60 mg/kg
Cc1ccc(S(=O)(=O)NN(C)S(C)(=O)=O)cc1	40 mg/kg
COc1ccc(S(=O)(=O)N(C)NS(=O)(=O)Cc2ccccc2)cc1	50 mg/kg
COc1ccc(S(=O)(=O)NN(C)S(=O)(=O)c2ccc(Cl)cc2)cc1	150 mg/kg
CN(NS(=O)(=O)c1ccc(Cl)cc1)S(C)(=O)=O	60 mg/kg
Cc1ccc(S(=O)(=O)N(C)NS(=O)(=O)Cc2ccccc2)cc1	50 mg/kg

species on record: Mus musculus; assay: Antitumor activity against L1210 leukemia cells in mice, activity is expressed as average survival time of treated/control animals x 100; type: functional; how it was run: as §1

Structure (SMILES)	T/C
COc1ccc(S(=O)(=O)N(CCCl)NS(C)(=O)=O)cc1	214%

test system: not listed separately; assay: Antitumor activity against mouse B16 melanoma cells, calculated as average change in body weight from onset to termination of therapy; type: functional
How it was run: (§3)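 Tumor-bearing mice in groups of five, dosed i.p. daily for 6 days from 24 h post-implantation with suspensions in Tween 80/isotonic saline at 10-150 mg/kg per day; vehicle controls run alongside. Mice weighed during the experiment. Average percent body-weight change from onset to termination of therapy was taken as the toxicity index, reported at the optimal-survival dose.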

Structure (SMILES)	Weight change
CN(NS(=O)(=O)c1ccc(Cl)cc1)S(=O)(=O)c1ccc(Br)cc1	2%
CN(NS(C)(=O)=O)S(=O)(=O)c1ccc(Br)cc1	4.2%
COc1ccc(S(=O)(=O)N(CCCl)NS(=O)(=O)c2ccccc2)cc1	-2.8%
COc1ccc(S(=O)(=O)NN(C)S(C)(=O)=O)cc1	-11.9%
CC(=O)Nc1ccc(S(=O)(=O)N(C)NS(=O)(=O)c2ccc(Br)cc2)cc1	-5.7%
Cc1ccc(S(=O)(=O)NN(C)S(C)(=O)=O)cc1	-8.6%
COc1ccc(S(=O)(=O)N(C)NS(=O)(=O)Cc2ccccc2)cc1	2.1%
CN(NS(=O)(=O)c1ccc(Br)cc1)S(C)(=O)=O	-11.4%
CN(NS(=O)(=O)/C=C/c1ccccc1)S(=O)(=O)c1ccc(Br)cc1	0.7%
CN(NS(=O)(=O)c1ccc2ccccc2c1)S(=O)(=O)c1ccc(Br)cc1	3.7%
COc1ccc(S(=O)(=O)NN(C)S(=O)(=O)c2ccc(Br)cc2)cc1	1.3%
COc1ccc(S(=O)(=O)NN(C)S(=O)(=O)c2ccc(Cl)cc2)cc1	1%
CN(NS(=O)(=O)c1ccc(Br)cc1)S(=O)(=O)c1ccc(Br)cc1	-3.8%
CN(NS(=O)(=O)c1ccc2ccccc2c1)S(=O)(=O)c1ccc2ccccc2c1	4.6%
CN(NS(C)(=O)=O)S(C)(=O)=O	-7.9%
COc1ccc(S(=O)(=O)N(CCCl)NS(C)(=O)=O)cc1	3.8%
CN(NS(=O)(=O)c1ccc(Cl)cc1)S(C)(=O)=O	-8.7%
Cc1ccc(S(=O)(=O)N(C)NS(=O)(=O)c2ccc(Br)cc2)cc1	-5.1%
COc1ccc(S(=O)(=O)N(C)NS(=O)(=O)c2ccccc2[N+](=O)[O-])cc1	1.5%
COc1ccc(S(=O)(=O)N(C)NS(=O)(=O)c2ccc(Br)cc2)cc1	-0.1%
CN(NS(=O)(=O)c1ccccc1)S(=O)(=O)c1ccc(Br)cc1	1.5%
CN(NS(=O)(=O)/C=C/c1ccccc1)S(=O)(=O)/C=C/c1ccccc1	2%
Cc1ccc(S(=O)(=O)N(C)NS(=O)(=O)Cc2ccccc2)cc1	-2.4%
CCS(=O)(=O)NN(C)S(=O)(=O)c1ccc(Br)cc1	4.5%
CN(NS(=O)(=O)c1ccc(Br)cc1)S(=O)(=O)Cc1ccccc1	4.7%

species on record: Mus musculus; assay: Antitumor activity against B16 melanoma cells in mice, activity is expressed as optimal effective dose; type: functional; how it was run: as §2

Structure (SMILES)	Dose
CN(NS(=O)(=O)c1ccc(Cl)cc1)S(=O)(=O)c1ccc(Br)cc1	200 mg/kg
CN(NS(C)(=O)=O)S(=O)(=O)c1ccc(Br)cc1	20 mg/kg
COc1ccc(S(=O)(=O)NN(C)S(C)(=O)=O)cc1	60 mg/kg
CC(=O)Nc1ccc(S(=O)(=O)N(C)NS(=O)(=O)c2ccc(Br)cc2)cc1	150 mg/kg
CN(NS(=O)(=O)c1ccc(Br)cc1)S(C)(=O)=O	100 mg/kg
CN(NS(=O)(=O)/C=C/c1ccccc1)S(=O)(=O)c1ccc(Br)cc1	100 mg/kg
CN(NS(=O)(=O)c1ccc2ccccc2c1)S(=O)(=O)c1ccc(Br)cc1	200 mg/kg
COc1ccc(S(=O)(=O)NN(C)S(=O)(=O)c2ccc(Br)cc2)cc1	100 mg/kg
CN(NS(=O)(=O)c1ccc(Br)cc1)S(=O)(=O)c1ccc(Br)cc1	50 mg/kg
CN(NS(=O)(=O)c1ccc2ccccc2c1)S(=O)(=O)c1ccc2ccccc2c1	100 mg/kg
CN(NS(C)(=O)=O)S(C)(=O)=O	50 mg/kg
COc1ccc(S(=O)(=O)N(C)NS(=O)(=O)c2ccccc2[N+](=O)[O-])cc1	150 mg/kg
CN(NS(=O)(=O)/C=C/c1ccccc1)S(=O)(=O)/C=C/c1ccccc1	50 mg/kg
Cc1ccc(S(=O)(=O)N(C)NS(=O)(=O)Cc2ccccc2)cc1	50 mg/kg
CCS(=O)(=O)NN(C)S(=O)(=O)c1ccc(Br)cc1	30 mg/kg
CN(NS(=O)(=O)c1ccc(Br)cc1)S(=O)(=O)Cc1ccccc1	50 mg/kg

test system: not listed separately; assay: Antitumor activity against B16 melanoma cells in mice, activity is expressed as average survival time of treated/control animals x 100.; type: functional, Mus musculus; how it was run: as §1

Structure (SMILES)	T/C
CN(NS(C)(=O)=O)S(=O)(=O)c1ccc(Br)cc1	225%
COc1ccc(S(=O)(=O)N(CCCl)NS(=O)(=O)c2ccccc2)cc1	138%
COc1ccc(S(=O)(=O)NN(C)S(C)(=O)=O)cc1	233%
Cc1ccc(S(=O)(=O)NN(C)S(C)(=O)=O)cc1	256%
COc1ccc(S(=O)(=O)N(C)NS(=O)(=O)Cc2ccccc2)cc1	160%
CN(NS(=O)(=O)c1ccc(Br)cc1)S(C)(=O)=O	235%
COc1ccc(S(=O)(=O)NN(C)S(=O)(=O)c2ccc(Cl)cc2)cc1	189%
CN(NS(=O)(=O)c1ccc(Br)cc1)S(=O)(=O)c1ccc(Br)cc1	160%
CN(NS(C)(=O)=O)S(C)(=O)=O	278%
COc1ccc(S(=O)(=O)N(CCCl)NS(C)(=O)=O)cc1	184%
CN(NS(=O)(=O)c1ccc(Cl)cc1)S(C)(=O)=O	219%
COc1ccc(S(=O)(=O)N(C)NS(=O)(=O)c2ccccc2[N+](=O)[O-])cc1	158%
CN(NS(=O)(=O)c1ccccc1)S(=O)(=O)c1ccc(Br)cc1	160%
Cc1ccc(S(=O)(=O)N(C)NS(=O)(=O)Cc2ccccc2)cc1	172%
CCS(=O)(=O)NN(C)S(=O)(=O)c1ccc(Br)cc1	190%

species on record: Mus musculus; assay: Antitumor activity against L1210 leukemia cells in mice, activity is expressed as optimal effective dose; type: functional; how it was run: as §2

Structure (SMILES)	Dose
COc1ccc(S(=O)(=O)N(CCCl)NS(=O)(=O)c2ccccc2)cc1	10 mg/kg
CN(NS(=O)(=O)c1ccc(Br)cc1)S(C)(=O)=O	40 mg/kg
CN(NS(=O)(=O)c1ccc2ccccc2c1)S(=O)(=O)c1ccc(Br)cc1	100 mg/kg
COc1ccc(S(=O)(=O)NN(C)S(=O)(=O)c2ccc(Br)cc2)cc1	100 mg/kg
CN(NS(=O)(=O)c1ccc(Br)cc1)S(=O)(=O)c1ccc(Br)cc1	150 mg/kg
CN(NS(=O)(=O)c1ccc2ccccc2c1)S(=O)(=O)c1ccc2ccccc2c1	150 mg/kg
CN(NS(C)(=O)=O)S(C)(=O)=O	25 mg/kg
COc1ccc(S(=O)(=O)N(CCCl)NS(C)(=O)=O)cc1	10 mg/kg
Cc1ccc(S(=O)(=O)NN(C)S(=O)(=O)c2ccc(Br)cc2)cc1	100 mg/kg
Cc1ccc(S(=O)(=O)N(C)NS(=O)(=O)c2ccc(Br)cc2)cc1	50 mg/kg
COc1ccc(S(=O)(=O)N(C)NS(=O)(=O)c2ccc(Br)cc2)cc1	100 mg/kg

species on record: Mus musculus; assay: Antitumor activity against B16 melanoma cells in mice, activity is expressed as optimal effective dose.; type: functional; how it was run: as §2

Structure (SMILES)	Dose
CN(NS(=O)(=O)c1ccccc1)S(=O)(=O)c1ccc(Br)cc1	100 mg/kg

species on record: Mus musculus; assay: Antitumor activity against L1210 leukemia cells in mice calculated as average change in body weight from onset to termination of therapy; type: functional; how it was run: as §3

Structure (SMILES)	Weight change
COc1ccc(S(=O)(=O)N(CCCl)NS(=O)(=O)c2ccccc2)cc1	4.8%
COc1ccc(S(=O)(=O)NN(C)S(C)(=O)=O)cc1	-13.7%
Cc1ccc(S(=O)(=O)NN(C)S(C)(=O)=O)cc1	-12.3%
COc1ccc(S(=O)(=O)N(C)NS(=O)(=O)Cc2ccccc2)cc1	1.5%
CN(NS(=O)(=O)c1ccc(Br)cc1)S(C)(=O)=O	6.3%
CN(NS(=O)(=O)c1ccc2ccccc2c1)S(=O)(=O)c1ccc(Br)cc1	18.3%
COc1ccc(S(=O)(=O)NN(C)S(=O)(=O)c2ccc(Br)cc2)cc1	7.8%
COc1ccc(S(=O)(=O)NN(C)S(=O)(=O)c2ccc(Cl)cc2)cc1	-4.3%
CN(NS(=O)(=O)c1ccc(Br)cc1)S(=O)(=O)c1ccc(Br)cc1	1.7%
CN(NS(=O)(=O)c1ccc2ccccc2c1)S(=O)(=O)c1ccc2ccccc2c1	-3.3%
CN(NS(C)(=O)=O)S(C)(=O)=O	-15.3%
COc1ccc(S(=O)(=O)N(CCCl)NS(C)(=O)=O)cc1	-10.9%
CN(NS(=O)(=O)c1ccc(Cl)cc1)S(C)(=O)=O	-9.4%
Cc1ccc(S(=O)(=O)N(C)NS(=O)(=O)c2ccc(Br)cc2)cc1	5.6%
COc1ccc(S(=O)(=O)N(C)NS(=O)(=O)c2ccc(Br)cc2)cc1	3.4%
